Data from ChEMBL document CHEMBL5380787, “Optimized M24B Aminopeptidase Inhibitors for CARD8 Inflammasome Activation” (J Med Chem, 2023).
The source made the active and inactive calls. No cut-off for these calls is given here.

Assays:
[1] = test system: OCI-AML2; experiment: Induction of pyroptosis in human OCI-AML2 cells assessed as GSDMD cleavage at 20 uM incubated for 24 hrs by immunoblot analysis; type: functional, cell-based
Outline: (§1)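 Cells (MV4;11, OCI-AML2 or THP-1; WT or the knockout named) plated at 5 × 10^5 cells/well and exposed to 20 μM compound for 24 h. LDH in the supernatant was measured relative to a Triton X-100 lysis control. For immunoblots, cells were washed in PBS, sonicated, protein-normalized, run on SDS-PAGE and probed for GSDMD cleavage. n = 3.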

[2] = test system: THP-1; experiment: Induction of pyroptosis in CARD8 knockout human THP-1 cells harboring dox-inducible […] E274R mutant assessed as GSDMD cleavage at 20 uM pretreated with doxycycline for 16 hrs followed by compound addition and measured after 6 hrs by immunoblot analysis; type: functional, cell-based
Outline: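 CARD8−/− THP-1 cells carrying a doxycycline-inducible CARD8 E274R mutant were exposed or not to DOX at 100 ng/mL for 16 h. Compound was then added at 20 μM for 6 h, followed by LDH release and immunoblot analysis.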

[3] = test system: BMDM; experiment: Induction of pyroptosis in C57BL/6J mouse BMDM cells expressing NLRP1A and NLRP1B allele 2 assessed as GSDMD clevage at 20 uM incubated for 24 hrs by immunoblot analysis; type: functional, cell-based
Outline: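 Bone marrow cells from femurs and tibias of 7–12-week-old C57BL/6J mice were RBC-lysed and differentiated for 6 days at 37 °C in DMEM with 10% FBS and 15–20% L-cell medium, then replated. Cells were exposed to 20 μM compound for 24 h. Read-outs were LDH release against a lysis control and GSDMD immunoblot.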

[4] = test system: HEK-293T; experiment: Induction of pyroptosis in human HEK293T cells expressing CASP1 and GSDMD cotransfected with dTAG-CARD8ZUC and CARD8 FIIND S297A assessed as destabilization of DPP9-CARD8 ternary complex by measuring GSDMD clevage at 20 uM incubated for 6 hrs in presence of dTAG13 by immunoblot analysis; type: functional, cell-based
[5] = test system: MV4-11; experiment: Cytotoxicity against human MV4-11 cells assessed as reduction in cell viability incubated for 24 hrs by celltiter-glo assay; type: functional, cell-based; details: MV4-11, 24 h
Outline: (§2)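 MV4;11 cells (WT or CASP1−/−), grown in RPMI 1640 with 10% FBS at 37 °C, 5% CO2, plated 2000 cells/well, dosed by pintool across 100 μM to 15.2 nM in three-fold steps for 24 h. Viability by CellTiter-Glo luminescence after 2 min shaking and 10 min at 25 °C. IC50 as mean ± SEM of three biological replicates.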

[6] = test system: THP-1; experiment: Induction of pyroptosis in CARD8 knockout human THP-1 cells assessed as GSDMD cleavage at 20 uM incubated for 24 hrs by immunoblot analysis; type: functional, cell-based; outline: as §1
[7] = test system: THP-1; experiment: Induction of pyroptosis in DPP8/9 knockout human THP-1 cells assessed as GSDMD clevage at 20 uM incubated for 24 hrs by immunoblot analysis; type: functional, cell-based; outline: as §1
[8] = test system: THP-1; experiment: Induction of pyroptosis in PEPD knockout human THP-1 cells assessed as GSDMD clevage at 20 uM incubated for 24 hrs by immunoblot analysis; type: functional, cell-based; outline: as §1
[9] = test system: OCI-AML2; experiment: Induction of pyroptosis in CARD8 knockout human OCI-AML2 cells assessed as GSDMD cleavage at 20 uM incubated for 24 hrs by immunoblot analysis; type: functional, cell-based; outline: as §1
[10] = test system: OCI-AML2; experiment: Induction of pyroptosis in CARD8 knockout human OCI-AML2 cells assessed as LDH release at 20 uM incubated for 24 hrs; type: functional, cell-based; outline: as §1
[11] = test system: MV4-11; experiment: Induction of pyroptosis in human MV4-11 cells assessed as GSDMD cleavage at 20 uM incubated for 24 hrs by immunoblot analysis; type: functional, cell-based; outline: as §1
[12] = test system: THP-1; experiment: Induction of pyroptosis in CARD8 knockout human THP-1 cells assessed as LDH release at 20 uM incubated for 24 hrs; type: functional, cell-based; outline: as §1
[13] = test system: RAW264.7; experiment: Induction of pyroptosis in mouse RAW264.7 cells expressing NLRP1B allele 1 assessed as LDH release at 20 uM incubated for 24 hrs; type: functional, cell-based
Outline: (§3)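 RAW264.7 cells, grown in DMEM with 10% FBS, plated at 5 × 10^5 cells/well and exposed to 20 μM compound for 24 h. Supernatant LDH was measured relative to a Triton X-100 lysis control; lysates were immunoblotted for GSDMD cleavage. n = 3.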

[14] = test system: MV4-11; experiment: Cytotoxicity against CASP1 knockout human MV4-11 cells assessed as reduction in cell viability incubated for 24 hrs by celltiter-glo assay; type: functional, cell-based; details: MV4-11, 24 h; outline: as §2
[15] = test system: MV4-11; experiment: Induction of pyroptosis in CARD8 knockout human MV4-11 cells assessed as LDH release at 20 uM incubated for 24 hrs; type: functional, cell-based; outline: as §1
[16] = test system: MV4-11; experiment: Cytotoxicity against human MV4-11 cells assessed as reduction in cell viability at 1 uM incubated for 24 hrs by celltiter-glo assay relative to control; type: functional
Outline: (§4)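 Single-dose viability screen. MV4;11 or OCI-AML2 cells at 2000 cells/well were exposed to 1 μM compound for 24 h. Viability was read by CellTiter-Glo luminescence and expressed as percent inhibition. Values are means of three biological replicates.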

[17] = test system: OCI-AML2; experiment: Cytotoxicity against human OCI-AML2 cells assessed as reduction in cell viability at 1 uM incubated for 24 hrs by celltiter-glo assay relative to control; type: functional; outline: as §4
[18] = test system: MV4-11; experiment: Induction of cell death in human MV4-11 cells assessed as increase in PI uptake at 6.25 uM incubated for 6 hrs by PI staining based fluorescence analysis; type: functional
Outline: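 PI flux assay. 2 × 10^4 MV4;11 (WT, CARD8−/− or CASP1−/−) or OCI-AML2 cells in RPMI were given compound at 6.25 μM plus PI at 10 μM final. Fluorescence (Ex/Em 535/617 nm) was read every 5 min at 37 °C for 6 h, baseline-corrected to DMSO and normalized to the maximum response. n = 3.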

[19] = test system: OCI-AML2; experiment: Induction of cell death in CARD8 knockout human OCI-AML2 cells assessed as reduction in cell viability incubated for 24 hrs by celltiter-glo assay; type: functional, cell-based
Outline: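 OCI-AML2 cells, WT or CARD8−/−, were grown in RPMI 1640 with 10% FBS and plated at 2000 cells/well. Compound was added over a range of concentrations for 24 h, and viability was then read by CellTiter-Glo luminescence. Means ± SEM, n = 3.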

[20] = test system: RAW264.7; experiment: Induction of pyroptosis in mouse RAW264.7 cells expressing NLRP1B allele 1 assessed as GSDMD clevage at 20 uM incubated for 24 hrs by immunoblot analysis; type: functional, cell-based; outline: as §3
[21] = test system: THP-1; experiment: Induction of pyroptosis in XPNPEP1 knockout human THP-1 cells assessed as GSDMD clevage at 20 uM incubated for 24 hrs by immunoblot analysis; type: functional, cell-based; outline: as §1
[22] = test system: MV4-11; experiment: Induction of pyroptosis in CARD8 knockout human MV4-11 cells assessed as GSDMD cleavage at 20 uM incubated for 24 hrs by immunoblot analysis; type: functional, cell-based; outline: as §1
[23] = test system: T-cell; experiment: Induction of pyroptosis in human T cells expressing CARD8 assessed as GSDMD cleavage at 20 uM incubated for 24 hrs by immunoblot analysis; type: functional, cell-based
Outline: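 Resting human primary T cells (>90% purity) were thawed and cultured in RPMI-1640 with 10% FBS and 30 U/mL IL-2. They were exposed to 20 μM compound for 24 h, lysed, and immunoblotted for GSDMD cleavage.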

`COC(=O)[C@H](CC(C)C)NC(=O)[C@@H]1CCCN1C(=O)[C@@H](O)[C@H](N)CC(C)C` was tested, and the Activity [1] was “Active”, the Activity [2] was “inactive” and the Activity [3] was “inactive”. The Activity [4] was “Active”, the IC50 [5] was 270 nM and the Activity [6] was “inactive”. For the same compound, the Activity [7] was “inactive”, the Activity [8] was “Active” and the Activity [9] was “inactive”. For the same compound, the Activity [10] was “inactive”, the Activity [11] was “Active” and the Activity [12] was “inactive”. For the same compound, the Activity [13] was “inactive”, the IC50 [14] was > 20000 nM and the Activity [15] was “inactive”. For the same compound, the Activity [16] was 45%, the Activity [17] was 37% and the Activity [18] was “Active”. For the same compound, the Activity [19] was “inactive”, the Activity [20] was “inactive” and the Activity [21] was “Active”. For the same compound, the Activity [22] was “inactive” and the Activity [23] was “Active”.

`COC(=O)[C@@H]1CCCN1C(=O)[C@@H](O)[C@H](N)CC(C)C` was tested, and the Activity [1] was “Active”, the Activity [2] was “inactive” and the Activity [3] was “inactive”. For the same compound, the Activity [4] was “Active”, the IC50 [5] was 2200 nM and the Activity [6] was “inactive”. For the same compound, the Activity [7] was “inactive”, the Activity [8] was “Active” and the Activity [9] was “inactive”. The Activity [10] was “inactive”, the Activity [11] was “Active” and the Activity [12] was “inactive”. For the same compound, the Activity [13] was “inactive”, the IC50 [14] was > 100000 nM and the Activity [15] was “inactive”. The Activity [16] was 72%, the Activity [17] was 42% and the Activity [18] was “Active”. For the same compound, the Activity [19] was “inactive”, the Activity [20] was “inactive” and the Activity [21] was “Active”. For the same compound, the Activity [22] was “inactive” and the Activity [23] was “Active”.
